Data as given in ChEMBL document CHEMBL4513216, “Probing the Open Global Health Chemical Diversity Library for Multistage-Active Starting Points for Next-Generation Antimalarials” (ACS Infect Dis, 2020).

Assay: Toxicity liver stage against HepG2, at 10uM
Format: cell-based
Parameters: test concentration 10 uM, cell line HepG2-A16-CD81EGFP
Details: human, HepG2-A16-CD81EGFP cells; read-out: INHIBITION
Procedure, shortened: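 Uninfected HepG2-A16-CD81EGFP cells, 3 × 10^3 per well, 1536-well, plated on prespotted compound at 10 μM final, parasite-free screening media added to match infected plates; puromycin 10 μM positive, DMSO 0.5% negative; run in parallel with 48 h PbLuc assay at 37 °C, 5% CO2; viability by CellTiter-Glo luminescence, normalized to controls.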

Structure (SMILES)	cytotoxicity at 10 µM
COC(=O)C1CCN(C(=O)CN2CCN(c3cccc(C)c3)CC2)CC1	-17.5%
O=C(NC[C@H]1C[C@@H]2CCN1C[C@@H]2CN1CCCCC1)Nc1ccsc1	-1.31%
COc1ccc(NC(=O)Nc2c(O)c3ccccc3oc2=O)cc1	-9.87%
Cc1nn(C)cc1CN1CCCCCC1c1ccccc1Cl (stereo not given)	7.49%
C=C(C)Cn1c(=O)nc(N)c2c(-c3ccc(OC)cc3)csc21	-26%
Cc1cnc2n(c1=O)C(CC(=O)NCc1ccco1)CS2 (stereo not given)	-5.52%
O=S(=O)(c1cccnc1)N1CCN(Cc2nc(-c3ccco3)cs2)CC1	5.94%
COc1ncccc1C(=O)N1CC(c2nc(-c3ccccn3)no2)C1	3.19%
CN(C)CC1CSCCCN1C(=O)c1ccc(-c2ccccc2)cc1 (stereo not given)	4.54%
CN(C)CC(=O)N1CCC2(CC1)CN(Cc1ccccc1)C2	5.03%
O=C(c1ccco1)N1CCC2(CCC(=O)N2Cc2ccccc2)CC1	7.59%
CCN1C(=O)CC(c2ccccc2)C12CCN(c1ncc(C)cn1)CC2 (stereo not given)	-2.6%
CC(=O)NCC(=O)N1CCc2nc(C)nc(C)c2CC1	-12%
Cc1nccc([C@H]2C[C@@H]3CCN(S(C)(=O)=O)C[C@H]3O2)n1	-0.522%
CC(C)NC(=O)c1ccc2c(c1)nc1n2CCN(Cc2ccccc2)C1	6.61%
CCn1c(O)c(C(C)=O)c2cc(C)ccc21	-8.24%
O=C(c1ccnn1COc1ccc(Cl)cc1)N1CCSCC1	-4.56%
Cc1cc(=O)n(CC(=O)NCC2CCCO2)c(-c2cccc(Cl)c2)n1 (stereo not given)	-11%
CN1C[C@@H](C(=O)NC(C)(C)C)[C@@]2(COc3ccc(F)cc3C2=O)C1	1.5%
Cc1ccccc1C(=O)N1C[C@@H](O)[C@H](N2CCOCC2)C1	9.3%
CC(=O)N1CCCC(c2ccc(Nc3nc(C)cc(C)n3)cn2)C1 (stereo not given)	-4.09%
COc1ccc(-c2nc(CSC3CCCCNC3=O)co2)cc1 (stereo not given)	20.9%
COc1ccccc1CC(C)CC(=O)NC(C)C (stereo not given)	6.16%
CCn1cc(C(=O)NCC2(C(N)=O)CCOCC2)c2ccccc21	0.969%
N#CCCn1cnc2c(Br)cccc2c1=O	4.65%
Cc1nn(C)c(Cl)c1C1CCCN1CC(=O)N1CCOCC1 (stereo not given)	3.41%
O=S(=O)(c1ccc(F)cc1F)N1CCCCC1c1nnc2n1CCCC2 (stereo not given)	2.22%
CCNC(=O)CCC(=O)NC1(c2cccc(Br)c2)CC1	8.64%

Structure (SMILES)	cytotoxicity at 10 µM
COc1cccnc1NC(=O)COc1ccc(F)cc1F	8.68%
O=C(NC1CCC(C(=O)N2CCSCC2)CC1)N1CCC1 (stereo not given)	12.7%
Cc1cnn(CC2CCCCN2CC(=O)Nc2cccnc2)c1 (stereo not given)	3.5%
CC(C)N(C)C(=O)C1CCN(Cc2cc3c(cc2O)CCC3)CC1	6.15%
CC(C)NC(=O)CN(C)C1CCN(c2cnc3ccccc3n2)CC1	-6.14%
COCC(C)(CCO)NC(=O)Nc1cccc(F)c1C (stereo not given)	7.94%
COc1cccc(CC(=O)NC2CCCc3cn[nH]c32)c1 (stereo not given)	12.5%
Cn1nccc1NCc1cc2cc(F)ccc2o1	8.57%
Cc1ccc(C)c(OCc2nnc(SCC3CCCN(C)C3)o2)c1 (stereo not given)	5.24%
Cc1cnc2c(c1)N(C(=O)c1ccc(=O)n(C)c1)CCO2	0.965%
COc1ccc(-n2cnnc2SCCC#N)cn1	22.2%
CCC(CNC(=O)c1cc(OC)ccc1Br)N1CCc2ccccc2C1 (stereo not given)	-6.78%
CN(C(=O)c1cccc(C(=O)NCC(F)(F)F)c1)c1ccccc1	-14.8%
Cc1cccc(N2CCOCC3(C2)CN(c2cncnc2)C(=O)CO3)n1 (stereo not given)	5.88%
Cn1ccc(C(=O)NC2CCC23CCN(C(=O)c2ccccn2)CC3)c1 (stereo not given)	-71.7%
COCCO[C@@H]1CCN(C(=O)c2ccc[nH]2)[C@H]1Cc1cnn(C)c1	-71.7%
O=C(c1cc(C2CC2)on1)N1CC[C@]2(C[C@H](Oc3cccnc3)CO2)C1	-9.63%
CNC(=O)c1cn2cc(-c3ccccc3Cl)n(CC3CC3)c(=O)c2n1	0.562%
O=C(CN1C(=O)CCNC1=O)N1CCC(c2ccc(F)cc2)C1 (stereo not given)	4.3%
N#Cc1ccccc1CN1CCCC(c2nccn2CC2CC2)C1 (stereo not given)	2.84%
Nc1ccncc1-n1cc(CCO)cn1	0.769%
CSCc1nc(CCNC(=O)c2cnn(C(C)C)c2)cs1	-7.91%
COc1ccccc1N1CCN(CC[C@H](O)c2ccccc2)CC1=O	-0.081%
O=C(NC1CCCN(CCCc2ccccc2)C1)C1=CCCCC1 (stereo not given)	-0.739%
Fc1ccc(Cn2ncc3c2CN(c2noc(C4CC4)n2)C3)cc1	-2.76%
Cc1nc[nH]c1C(=O)N1CC[C@@H](NC(=O)c2ccccn2)[C@H](O)C1	4.61%
O=C1N(Cc2ccc(F)cc2)CCCC12CCN(C1CCSCC1)C2 (stereo not given)	1.77%
